# Screening data (PubChem)
# Compounds with a hit are over-represented: about 1.8% of the library has one in this group of screens.
# NR2E3 ag-1 = NR2E3 agonists in two-hybrid cells, primary screen, cell-based, luminescence, CHO-S, Gal4-NCOR/VP16-NR2E3. luciferase. inhibition of corepressor binding, % at 3.98 µM. hit rate 0.35% among 360,000. AID 602229, 2012;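 active = inhibition above the mean of all tested compounds plus 3 SD, cut at about 70% in these data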;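 note: 0% = DMSO with NR2E3 transfected cells and 100% = cells lacking NR2E3 construct; higher means lower luciferase signal from less NR2E3 corepressor binding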
# Target sequence (Q9Y5X4 whole entry, looked up, the tested form may be a part): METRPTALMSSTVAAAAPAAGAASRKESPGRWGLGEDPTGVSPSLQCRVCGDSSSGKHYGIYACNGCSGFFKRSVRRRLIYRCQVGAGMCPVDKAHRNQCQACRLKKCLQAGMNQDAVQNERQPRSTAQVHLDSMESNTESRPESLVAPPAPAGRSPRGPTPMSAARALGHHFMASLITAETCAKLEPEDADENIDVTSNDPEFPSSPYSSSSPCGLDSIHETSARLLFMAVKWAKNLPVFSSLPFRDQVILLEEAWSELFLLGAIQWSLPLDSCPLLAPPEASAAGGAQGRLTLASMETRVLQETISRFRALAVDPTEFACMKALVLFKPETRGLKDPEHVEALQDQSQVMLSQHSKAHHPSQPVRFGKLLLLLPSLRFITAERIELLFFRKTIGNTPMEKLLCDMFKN
# NR2E3 ag-2 = inhibitors of NR2E3-RetCOR corepressor binding, primary screen, NR2E3 agonist project, biochemical, TR-FRET, GST-NR2E3, biotin-RetCOR | inhibition of corepressor binding, % at 4.78 µM | hit rate 0.12% among 320,000 | AID 2300, 2010 | 1536-well;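 active = percent inhibition above the cutoff of mean plus 3 SD of all tested compounds, set per screening campaign, cut at about 20% in these data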;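 note: 0% = DMSO wells and 100% = biotin wells as full block of FRET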
#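 Material – GST-tagged NR2E3 plus biotinylated RetCOR corepressor · Quantity – NR2E3 fusion 1.35 nM · Times – 5 h incubation at 4 °C · Medium – pH 7.5 Tris-based buffer · Technique – TR-FRET, Eu(K)-anti-GST donor, streptavidin-D2 acceptor, ex 340, em 617/671 nm · Benchmarks – high control biotin, low control 0.6% DMSO · Format – 1536-well plates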
# Jurkat NFkB inh = inhibitors of induced NF-kB luciferase reporter, primary screen, TCR NF-kB activation inhibitor project, cell-based, luminescence, uHTS; Jurkat, PMA/ionomycin-induced NF-kB luciferase reporter; inhibition, % at 4 µM; hit rate 0.53% among 330,000; AID 435003, 2010; in the data active = inhibition above about 50%
# Gli-Sufu antag = Gli-Sufu pathway antagonists, primary screen, luciferase luminescence, Sufu-KO-LIGHT cells, uHTS | Sufu-KO-LIGHT fibroblasts, Gli luciferase reporter luminescence | inhibition, % at 5 µM | hit rate 0.74% among 340,000 | AID 588413, 2011;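 active = inhibition above about 55%, limit read from the data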;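 note: 0% = DMSO-treated cells and 100% = wells with medium but no cells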
# GalR3 antag = GalR3 antagonists in HEK293 cells, primary screen, cell-based, fluorescence readout; Galanin receptor type 3 (Homo sapiens), O60755; AID 651719, 2012; inhibition, % at 3 µM; HEK293 GalR3-CNG cAMP membrane potential fluorescence; galR3 body fused to GalR1 C-terminus; hit rate 0.44% among 360,000;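 active = inhibition above the screen-wide average plus 3 SD, cut at about 13% in these data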;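 note: forskolin and galanin both at EC90 stimulate the cells; cAMP rise reported by CNG channel membrane potential dye signal; 0% = forskolin plus galanin with DMSO and 100% = forskolin alone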
# Target sequence (O60755 1-299 limits assumed): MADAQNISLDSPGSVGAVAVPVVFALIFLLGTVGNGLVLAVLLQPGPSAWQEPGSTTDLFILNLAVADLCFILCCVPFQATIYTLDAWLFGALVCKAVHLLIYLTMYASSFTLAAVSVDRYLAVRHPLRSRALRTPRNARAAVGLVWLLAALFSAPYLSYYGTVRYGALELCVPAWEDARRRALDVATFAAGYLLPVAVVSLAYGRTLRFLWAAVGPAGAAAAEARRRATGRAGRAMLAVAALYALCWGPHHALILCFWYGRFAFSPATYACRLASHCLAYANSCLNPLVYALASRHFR
# 697 NFkB inh = inhibitors of PMA/ionomycin-induced NF-kB reporter, 697 cells, primary screen, B-cell NF-kB inhibitor project, cell-based, luminescence, uHTS. hit rate 0.33% among 330,000. 697 B-cell NF-kB luciferase reporter, 16 h. inhibition, % at 4 µM; in the data active = inhibition above about 35%
# NR2E3 ag confirm-1 = NR2E3 agonists, confirmation, biochemical, TR-FRET. shares compounds with NR2E3 ag-2. cell-free NR2E3 corepressor release, 5 h. activation (reported as inhibition), % at 3.98 µM. hit rate 39% among 360. AID 2379, 2010; in the data active = activation above about 20%
# PPARg-NCOR2 ctr = agonists of PPARg-NCOR2 corepressor interaction, counter-screen for NR2E3 agonist project, biochemical, TR-FRET; TR-FRET PPARg-NCOR2 coregulator interaction; shares compounds with NR2E3 ag-2; inhibition, % at 3.98 µM; hit rate 45% among 360; AID 504787, 2011; in the data active = inhibition above about 20%;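 note: 0% = DMSO vehicle and 100% = wells without protein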
# Jurkat NFkB conf = PMA/ionomycin-induced NF-kB reporter inhibitors, Jurkat retest, confirmation, T-cell NF-kB inhibitor project, cell-based, luminescence, single concentration. shares compounds with Jurkat NFkB inh. Jurkat NF-kB luciferase, 16 h. inhibition, % at 4 µM. hit rate 27% among 2,700. AID 435020, 2010;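 active = inhibition reaching about 45% at 4 µM in either replicate, limit read from the data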;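 note: plate controls were PMA/ionomycin stimulated DMSO wells for no effect and unstimulated DMSO wells for full effect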
# 697 NFkB conf = PMA/ionomycin-induced NF-kB reporter inhibitors, 697 retest, confirmation, B-cell NF-kB inhibitor project, cell-based, luminescence, single concentration; 697 B-cell NF-kB luciferase, 16 h; hit rate 35% among 2,000; inhibition, % at 4 µM; shares compounds with 697 NFkB inh; in the data active = inhibition mostly above about 28%, no sharp cut-off; inactive = mostly below about 22%
# Gli antag conf = Gli-SUFU pathway antagonists, confirmation, single concentration, luciferase luminescence, Sufu-KO-LIGHT cells; shares compounds with Gli-Sufu antag; Gli luciferase reporter; inhibition, % at 5 µM; hit rate 40% among 2,500; AID 602428, 2012;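 active = mean inhibition at 5 µM reaching about 45%, limit read from the data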;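 note: plate controls were DMSO-treated cells for no effect and wells lacking cells for full effect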
# SufuKO cytotox = cytotoxicity in Sufu-KO-LIGHT cells, confirmation, cytotoxicity control for Gli-SUFU antagonist project, cell-based, ATP luminescence, single concentration; shares compounds with Gli-Sufu antag; cytotoxicity, % at 5 µM; hit rate 32% among 2,500;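 active = mean cytotoxicity at 5 µM above about 25%, limit read from the data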;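 note: cells exposed to compound overnight for roughly 16 to 18 hours; plate controls were DMSO wells with cells for no effect and medium without cells for full effect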
# Wnt3a counter = Wnt3a reporter signal inhibition, confirmation, counter-screen for Gli-SUFU antagonist project, Wnt-LIGHT cells, luminescence, single concentration; shares compounds with Gli-Sufu antag; Wnt3a-driven luciferase reporter; inhibition, % at 6.25 µM; hit rate 20% among 2,500; AID 651995, 2013;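 active = mean inhibition above about 25%, limit read from the data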
# NR2E3 ag confirm-2 = NR2E3 agonist confirmation in cells, cell-based, luminescence, CHO-S two-hybrid; shares compounds with NR2E3 ag-1; CHO-S mammalian two-hybrid NR2E3-NCOR, luciferase luminescence; inhibition, % at 3.98 µM; hit rate 51% among 2,300;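 active = average inhibition above a cutoff equal to the mean inhibition of all tested compounds plus one SD, cut at about 70% in these data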;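 note: 0% = DMSO in NR2E3 cells and 100% = DMSO in cells lacking NR2E3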
# VP16 counter = GAL4-VP16 reporter modulators, confirmation, counter-screen for NR2E3 agonist project, cell-based, luminescence, CHO-S, high throughput; hit rate 29% among 2,300; shares compounds with NR2E3 ag-1; CHO-S GAL4-VP16 luciferase reporter; inhibition, % at 3.98 µM;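 active = mean inhibition above a cutoff equal to the average over all tested compounds plus one standard deviation, cut at about 70% in these data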;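 note: luciferase from a UAS reporter driven by GAL4-VP16 transactivation; 0% = DMSO with VP16-transfected cells and 100% = DMSO with cells lacking VP16; higher means less reporter light so more repression of VP16 activity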
# An asterisk follows results filed as active; i = inactive; / = no result shown.
SMILES,NR2E3 ag-1,NR2E3 ag-2,Jurkat NFkB inh,Gli-Sufu antag,GalR3 antag,697 NFkB inh,Jurkat NFkB conf,others
CN(C)c1ccc(N/C(N)=N/c2nc(C(F)(F)F)cc(C(F)(F)F)n2)cc1,22,1,0,50,-1,-10,/,Gli antag conf=22;SufuKO cytotox=12;Wnt3a counter=-21
Nc1nc(F)nc2c1ncn2[C@@H]1O[C@H](CO)[C@@H](O)[C@H]1O,103*,3,93*,71*,-8,75*,89*,697 NFkB conf=92*;NR2E3 ag confirm-2=100*;VP16 counter=99*
Oc1ccccc1-c1cc(-c2ccc(F)cc2)n[nH]1,-158,-3,-164,29,-4,-272,-100,697 NFkB conf=-236
O=Nc1c(-c2c(O)[nH]c3cc(Br)ccc23)[nH]c2ccccc12,8,-25,39,-54,/,-321,/,697 NFkB conf=-349
N#Cc1cc2c(nc1SCC(=O)Nc1nccs1)CCCCC2,-131,15,-230,-119,-8,-309,-86,697 NFkB conf=-258
Cc1cnc(NC(=O)c2cc3c(s2)CCCC3)s1,-135,1,-148,1,-8,-328,/,697 NFkB conf=-359
COC(=O)c1ccc(NC(=S)Nc2ccccn2)cc1,-104,0,-164,-8,1,-133,-69,
Cc1ccc(-c2nc3cc(N)ccc3o2)cc1,-108,5,-202,-80,2,-265,-82,697 NFkB conf=-193
COc1cc(/C=N/O)ccc1OCc1ccc(Cl)cc1,/,0,-177,/,-7,-218,-187,
CCc1c(C)c2c(C)nn(-c3ccccc3)c2oc1=O,3,4,9,-5,-1,10,/,
COc1cc(Br)c(C(=O)c2nccc3cc(OC)c(OC)cc23)cc1OC,-36,28*,15,2,-2,39*,/,NR2E3 ag confirm-1=24*;PPARg-NCOR2 ctr=9;697 NFkB conf=30*
CC(C)(C)c1ccc(C#C[C@@H]2C=C[C@H](O)[C@@H](COC(=O)Nc3ccccc3)O2)cc1,/,/,/,/,-3,/,/,
Clc1ccc(/C=C/c2nc3ccccc3[nH]2)cc1,-104,2,-195,-171,-5,-366,-111,697 NFkB conf=-333
Cc1ccccc1C(=O)N(C)[C@H]1C[C@H]2c3[nH]c4c(-c5ccc6c(c5)OCO6)cccc4c3CCN2C(=O)[C@H]1[C@H](C)O,/,/,/,/,-6,/,/,
CCc1nnc(NC(=O)CCC(=O)NCC2CCCO2)s1 (configuration not stated),6,1,9,50,-3,21,/,Gli antag conf=22;SufuKO cytotox=23;Wnt3a counter=-14
COC(=O)C1=C(C)N(CC(C)C)C(=S)NC1c1cccc(OC)c1 (configuration not stated),/,/,/,/,-8,/,/,
O=C(CN1C(=O)NC2(CCCCCC2)C1=O)c1ccc(F)cc1,-47,2,2,-12,2,8,/,
Cc1nc(Nc2ccccc2)sc1-c1ccccc1,-140,1,-164,-126,-5,-303,-82,697 NFkB conf=-151
COCCNc1nc(NCc2ccc(C)cc2C)c2sccc2n1,5,/,/,/,-9,/,/,
Cc1cc(N2CCCCC2)n2ncc(-c3ccccc3)c2n1,-23,4,-185,-24,1,i,-63,697 NFkB conf=-418
COc1cc(OC)cc(C(=O)NCC(=O)NCCN2C(=O)S/C(=C\c3ccccc3Cl)C2=O)c1,30,1,/,1,-5,/,/,
O=C1CCCCCN1C(=O)c1ccccc1,-18,/,/,6,-5,/,/,
COc1nc(C)ccc1-c1noc(-c2ccco2)n1,-119,1,-171,-78,-6,-158,-105,
O=C(Cn1c(NCCO)nc2ccccc21)Nc1cccc(S(=O)(=O)N2CCCC2)c1,-34,/,4,0,0,-2,/,
Cc1cc(N2C(=O)C(O)=C(C(=O)c3cc4ccccc4o3)C2c2ccc(Cl)cc2)no1 (configuration not stated),51,29*,-15,4,-8,5,/,NR2E3 ag confirm-1=35*;PPARg-NCOR2 ctr=39*;NR2E3 ag confirm-2=88*;VP16 counter=59
SMILES,NR2E3 ag-1,NR2E3 ag-2,Jurkat NFkB inh,Gli-Sufu antag,GalR3 antag,697 NFkB inh,Jurkat NFkB conf,others
CC(OC(=O)CCC(=O)c1ccc(Cl)s1)C(=O)NC1(C#N)CCCCC1 (configuration not stated),-22,24*,-12,94*,-2,-2,/,NR2E3 ag confirm-1=-9;PPARg-NCOR2 ctr=-3;Gli antag conf=22;SufuKO cytotox=2;Wnt3a counter=-17
CC(C)(C)C(=O)Nc1ccc(N=Nc2ccccc2)cc1,56,1,-219,64*,-4,-261,16,697 NFkB conf=-204;Gli antag conf=54*;SufuKO cytotox=60*;Wnt3a counter=82*;NR2E3 ag confirm-2=26;VP16 counter=-23
COc1cccc(-c2nnc3n2N=C(C(C)(C)C)CS3)c1,69,3,49,-10,-6,5,/,NR2E3 ag confirm-2=29;VP16 counter=51
Cn1nc(-c2ccccn2)nc2c(=O)n(C)c(=O)nc1-2,107*,41*,56*,3,-11,-61,95*,NR2E3 ag confirm-1=33*;PPARg-NCOR2 ctr=57*;NR2E3 ag confirm-2=63;VP16 counter=64
Cc1ccc2[nH]c3c(c2c1)CCCC3NC(=O)CCl (configuration not stated),88*,1,97*,28,/,-262,95*,697 NFkB conf=-52;NR2E3 ag confirm-2=89*;VP16 counter=72*
O=c1[nH]c(=O)n(C2OC(CO)C(O)C2O)cc1F (configuration not stated),49,/,/,23,/,/,/,NR2E3 ag confirm-2=17;VP16 counter=6
